Most compounds without a hit are left out; they make up all but 5.5% or so of the library.
WT yeast gro inh = growth inhibition of WT yeast, mitochondrial fusion screen | mitochondrial fusion phenotypic screen, WT strain | inhibition, % at 10 µM | 190,000 tested, 2.1% active; in the data active = inhibition above about 58%; tested in S. cerevisiae
Yeast growth inh = reduces growth of yeast BB579 in restrictive medium; S. cerevisiae BB579 growth, OD615, 48 h; inhibition, % at 10 µM; 140,000 tested, 0.51% active;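 active = inhibition above a set limit, 3 SD over the mean compound inhibition, cut at about 44% in these data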
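Assay system – yeast BB579 (DeaD) · Dosing – single compound dose of 10 µM, 0.25% DMSO final · Detection – OD615 turbidity measurement · Buffer or medium – CSMM-D restrictive synthetic medium containing dextrose (glucose) · Benchmarks – positive control amphotericin B 10 µg/mL · Incubation – 48 h exposure, 30 °C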
RAM network inh = yeast RAM network inhibition; inhibition, % at 50 µM; 190,000 tested, 1.8% active; AID 868; S. cerevisiae dse1pr::URA3 reporter, 5-FOA growth OD615, 2 d; analog-sensitive cbk1-as2 kinase mutant strain;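 active = inhibition above a set limit, 3 SD over mean compound inhibition, cut at about 8.4% in these data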;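 also: 0% = DMSO-only wells with no growth and 100% = 10 µM 1-NA-PP1 full growth; inhibition rescues growth on 5-FOA so higher OD means more RAM inhibition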
Yeast lifespan up = extends the lifespan of yeast | inhibition of the nicotinamide effect, % at 10 µM | AID 775 | S. cerevisiae growth with nicotinamide, OD615; deaD strain in restrictive glucose medium | 130,000 tested, 0.68% active;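 active = inhibition above a set limit, placed 3 SD over the median of all compounds, cut at about 26% in these data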;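 also: 0% = nicotinamide-treated wells and 100% = cells grown without nicotinamide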
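Buffer or medium: CSMM-D glucose medium, restrictive; test system: modified budding yeast, DeaD strain; compound: single dose 10 µM compound, 0.25% DMSO; schedule: culture preincubation 4 h, compound exposure 48 h, both 30 °C; detection: optical density (absorbance) at 615 nm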
Cl transport mod = KCC2 (human) Cl- transport modulation; 190,000 tested, 2.2% active; KCC2 cells, thallium flux FluoZin-2 fluorescence; B-score of Tl+ flux slope (higher = more flux/activation; lower = inhibition) at 10 µM; Q9H2X9;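 active = thallium flux slope and its plate-corrected score both differing from the plate sample mean at a set confidence after two filtering rounds, in either direction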;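 also: slope of fluorescence scaled to starting intensity during 10 to 20 s after thallium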
Target sequence (Q9H2X9 whole entry, looked up): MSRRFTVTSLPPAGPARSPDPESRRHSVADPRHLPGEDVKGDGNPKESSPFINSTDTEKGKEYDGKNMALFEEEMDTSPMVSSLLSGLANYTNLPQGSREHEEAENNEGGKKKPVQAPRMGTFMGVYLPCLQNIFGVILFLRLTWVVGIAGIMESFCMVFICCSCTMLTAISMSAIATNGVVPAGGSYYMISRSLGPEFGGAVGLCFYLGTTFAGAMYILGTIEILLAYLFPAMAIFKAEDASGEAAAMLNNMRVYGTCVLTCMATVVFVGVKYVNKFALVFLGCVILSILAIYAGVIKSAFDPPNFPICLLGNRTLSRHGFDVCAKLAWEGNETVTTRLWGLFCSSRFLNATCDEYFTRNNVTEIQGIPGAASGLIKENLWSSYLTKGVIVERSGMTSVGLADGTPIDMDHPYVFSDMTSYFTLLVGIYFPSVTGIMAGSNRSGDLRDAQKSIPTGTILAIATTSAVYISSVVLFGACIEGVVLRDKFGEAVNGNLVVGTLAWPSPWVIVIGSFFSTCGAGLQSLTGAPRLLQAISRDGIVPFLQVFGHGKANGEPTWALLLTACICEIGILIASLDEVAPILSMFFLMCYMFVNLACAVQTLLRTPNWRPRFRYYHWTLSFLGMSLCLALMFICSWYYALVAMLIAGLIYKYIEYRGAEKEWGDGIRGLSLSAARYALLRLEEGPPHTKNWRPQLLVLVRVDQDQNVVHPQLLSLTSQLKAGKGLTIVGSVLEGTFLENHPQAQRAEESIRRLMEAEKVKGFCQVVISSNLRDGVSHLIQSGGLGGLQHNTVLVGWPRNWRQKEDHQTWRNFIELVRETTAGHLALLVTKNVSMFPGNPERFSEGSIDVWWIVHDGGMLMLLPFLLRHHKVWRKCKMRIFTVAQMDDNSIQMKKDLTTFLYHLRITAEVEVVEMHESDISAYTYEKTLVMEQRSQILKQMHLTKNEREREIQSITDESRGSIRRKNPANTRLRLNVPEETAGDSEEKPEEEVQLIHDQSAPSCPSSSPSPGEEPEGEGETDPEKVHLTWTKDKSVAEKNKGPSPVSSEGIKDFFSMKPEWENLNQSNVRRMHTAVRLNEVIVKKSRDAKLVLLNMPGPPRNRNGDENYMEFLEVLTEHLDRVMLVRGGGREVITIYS
KCC2 sec1 = KCC2 (human) modulation, secondary assay; shares compounds with Cl transport mod; HEK293-KCC2, thallium flux, FluoZin2 fluorescence; hits give high values; normalised thallium flux (F/F0 slope) at 10 µM; 3,700 tested, 15% active; AID 1713;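 active = thallium flux slope above the same plate's solvent-only control mean plus 3 SD; inconclusive = the two replicate wells disagree; inactive = no significant difference from solvent-only control wells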
KCC2 bumet counter = bumetanide-insensitive thallium flux in KCC2 cells with ouabain, counter-screen | shares compounds with Cl transport mod | HEK293-KCC2 + bumetanide/ouabain, thallium flux FluoZin2; hits give high values | normalized thallium flux at 10 µM | 3,700 tested, 49% active;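 active = thallium entry rate above the same plate's blocked-transporter control wells by more than 3 SD; inconclusive = the two repeat wells disagree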;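 also: raw slope of fluorescence over initial fluorescence between 10 and 20 s after thallium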
KCC2 sec2 = confirmation of human KCC2 transport modulators. shares compounds with Cl transport mod. HEK293-KCC2, thallium flux FluoZin2 fluorescence; actives lie on both sides; F/F0 rise rate, 10–20 s post-thallium. normalized thallium flux at 10 µM. 3,700 tested, 23% active. AID 1715;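 active = thallium flux slope more than 3 SD above or below the plate's solvent-only control mean, mostly below; inconclusive = the two repeat wells disagreed; inactive = no significant shift from solvent-only controls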;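 also: raw slope with 0.1% DMSO as baseline and bumetanide as block control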
HEK293 Tl flux = counter-screen for KCC2 modulators: effect in parental HEK293 cells; shares compounds with Cl transport mod; thallium flux FluoZin2, ouabain; baseline-ratio fluorescence slope, 10–20 s after thallium; thallium flux rate (normalised fluorescence) at 10 µM; 3,700 tested, 46% active;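 active = thallium flux rate significantly above the same plate's solvent-only control wells, beyond their mean plus 3 SD; inconclusive = the two replicate wells gave conflicting results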
KCC2 retest ouab = confirmation of human KCC2 modulators with ouabain. shares compounds with Cl transport mod. HEK293-KCC2, thallium flux FluoZin2 fluorescence; bidirectional: low = inhibitor, high = activator. raw Tl+ flux slope (below DMSO = inhibition, above = activation) at 10 µM. 3,700 tested, 48% active;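 active = thallium flux slope beyond 3 SD from same-plate DMSO control mean in most replicates, usually higher, sometimes lower; inconclusive = repeat tests gave conflicting results; inactive = no significant difference from controls in most replicates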;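 also: slope of initial-normalized fluorescence between seconds 10 and 20 after thallium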
HEK293 Tl flux2 = parental HEK flux effect, counter-screen 2; shares compounds with Cl transport mod; HEK293 parental, thallium flux FluoZin-2 fluorescence slope; thallium flux slope at 10 µM; 3,700 tested, 33% active;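 active = thallium flux slope above the same plate's solvent-control mean plus 3 SD in both duplicate wells; inconclusive = duplicate wells that disagreed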;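 also: run without ouabain in cells lacking the KCC2 cotransporter; slope of fluorescence scaled to its starting value between 10 and 20 s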
An asterisk follows results filed as active; i = inactive; ? = inconclusive; / = no result shown.

SMILES	WT yeast gro inh	Yeast growth inh	RAM network inh	Yeast lifespan up	Cl transport mod	KCC2 sec1	KCC2 bumet counter	KCC2 sec2	HEK293 Tl flux	KCC2 retest ouab	HEK293 Tl flux2
O=C(CCCN1C(=O)/C(=C/c2ccccc2Cl)SC1=S)NNC(=O)c1cccnc1	/	/	/	/	-4.91*	0.00901	0.00502	0.031	0.00692	0.0165*	0.0106
CCN1C/C(=C/c2ccc(N3CCOCC3)cc2)C(=O)/C(=C/c2ccc(N3CCOCC3)cc2)C1	14.4	-37.7	0.6	-3.3	-5.42*	0.00364*	0.00161*	0.0297*	?	0.00886*	0.0105
CN(C)S(=O)(=O)c1ccc(C(=O)Nc2ccccc2F)cc1	-7.5	-21.0	0.6	-8.5	/	/	/	/	/	/	/
CC(C)C(C)(C#N)NC(=O)CSc1nnc(-c2ccccc2)o1 (stereo not drawn)	13.0	-45.0	-0.7	10.6	-1.62	/	/	/	/	/	/
O=C(Cn1cnc2c(nnn2Cc2ccccc2F)c1=O)NCc1ccco1	3.5	-5.5	4.5	-6.3	/	0.0093	0.00658	?	0.00813	0.0176*	0.0107
CCCCCSc1nnc(-c2cc(Br)ccc2N)c(=O)[nH]1	-13.8	-9.8	4.2	0.5	/	0.00738	?	0.0324	?	?	0.0102
CCN=C1S/C(=C\c2ccc(OCC)c(OC)c2)C(=O)N1CC	-4.3	-8.4	5.8	-2.8	-0.0197	/	/	/	/	/	/
S=c1nc(-c2ccc(Br)cc2)[nH]c2ccccc12	/	/	/	/	93.2*	0.0469*	0.13*	0.0782*	0.121*	0.113*	0.0917*
CCOC(=O)c1cnc(Nc2nc3ccccc3o2)nc1CSc1ncccn1	/	/	/	/	-0.499	/	/	/	/	/	/
CCOC(=O)c1cc(-c2ccccc2)sc1NC(=O)CSc1nncs1	14.2	-12.8	6.7	-2.0	-1.03	/	/	/	/	/	/
Cc1cc2nc(Cl)c(Cl)nc2cc1C	/	/	/	/	0.496	/	/	/	/	/	/
S=C(Nc1cccc(Cl)c1)NC1CCCCC1	45.3	10.4	-0.1	-4.2	-1.04	/	/	/	/	/	/
CCOC(=O)CN(Cc1sccc1C)C(=O)Nc1ccc(OCC)cc1	14.5	-29.2	-0.2	0.7	-0.232	/	/	/	/	/	/
N#Cc1nc(-c2cccc3ccccc23)oc1NCCN1CCOCC1	19.7	-27.8	-0.8	-14.4	-1.12	/	/	/	/	/	/
Fc1ccc(N/N=C/c2ccncc2)c(F)c1	27.3	-1.1	1.5	-11.1	-0.308	/	/	/	/	/	/
CCC(=O)NC(NC(=S)Nc1c(C)n(C)n(-c2ccccc2)c1=O)C(Cl)(Cl)Cl (stereo not drawn)	-9.7	-38.9	2.9	0.2	0.686	/	/	/	/	/	/
O=S(=O)(Nc1ccc2oc(-c3ccccc3)nc2c1)c1ccccc1	0.9	1.8	6.5	-29.4	-0.866	/	/	/	/	/	/
Cc1cccc(OCCc2nnc(N)s2)c1C	5.8	-14.6	-0.3	-6.6	-5.93*	0.0066	0.00492	0.0256*	0.00787	?	0.0122
O=C1NC(=O)/C(=C/c2ccccc2OCc2ccccc2)S1	24.7	/	2.5	/	-5.68*	0.00856	0.00713	0.033	0.00644	0.0153*	?
O=C(CSc1nnc2c(n1)[nH]c1ccc(S(=O)(=O)N3CCOCC3)cc12)Nc1ccc(F)c(F)c1	9.2	/	8.3	/	-0.902	/	/	/	/	/	/
Cc1ccc(NC(=O)COC(=O)CC2CCCC2)cc1Cl	12.4	/	1.1	/	-0.245	/	/	/	/	/	/
Cc1ccc(/C=C2/SC(=O)NC2=S)o1	-2.0	/	1.1	/	93.7*	?	0.0704*	0.0985*	0.103*	0.0936*	0.0991*
CN(CCc1ccccn1)C(=O)c1nn2c(C(F)(F)F)cc(-c3ccco3)nc2c1Cl	-7.8	-14.7	0.2	-9.0	-5.21*	0.00744	0.00507	0.031	0.00737	0.0145*	0.00982
N#C/C(=C(/O)COc1ccccc1)c1nc2ccccc2s1	-5.4	/	2.6	/	-5.44*	?	0.00465	0.0222*	0.00771	0.0169	0.0103
Fc1cc(F)c2nc(Nc3nc4cc5c(cc4s3)OCO5)sc2c1	22.9	-24.3	0.6	-3.8	8.46*	0.00792	0.0169*	0.0356	0.0131*	0.0256*	0.0163*
SMILES	WT yeast gro inh	Yeast growth inh	RAM network inh	Yeast lifespan up	Cl transport mod	KCC2 sec1	KCC2 bumet counter	KCC2 sec2	HEK293 Tl flux	KCC2 retest ouab	HEK293 Tl flux2
CC(=O)ONC(=Nc1ccccc1)c1nonc1N	/	/	/	/	0.0113	/	/	/	/	/	/
COc1cccc(CC2(CO)CCCN(Cc3sc(N4CCCC4)nc3Cl)C2)c1 (stereo not drawn)	16.8	/	1.9	/	/	/	/	/	/	/	/
CCOc1ccc(/C=C2\SC(=S)N(NS(=O)(=O)c3ccccc3)C2=O)cc1OC	/	/	/	/	6.99*	?	0.028*	0.0335	0.0137*	?	0.0178*
Cc1ccc(CNC(=O)C(Cc2ccccc2)NS(=O)(=O)c2cccs2)cc1 (stereo not drawn)	43.0	-36.7	1.6	-1.6	/	/	/	/	/	/	/
O=C(NC1CCCC1)c1cccc(Cl)c1	19.9	/	0.5	/	-0.0229	/	/	/	/	/	/
COc1ccccc1OCCC(=O)OCC(=O)c1c(N)n(C)c(=O)n(C)c1=O	-0.5	/	2.4	/	0.225	/	/	/	/	/	/
COc1cc(NS(=O)(=O)c2ccc(NC(=S)NC(=O)COc3ccccc3OC)cc2)nc(OC)n1	0.4	/	5.6	/	-1.71	/	/	/	/	/	/
COc1ccc(N2CCN(C(=O)C(Cc3ccccc3)n3cccc3)CC2)cc1 (stereo not drawn)	18.2	-23.2	2.8	2.5	/	/	/	/	/	/	/
O=C(Nc1ccc(F)cc1)c1ccccc1CC[N+](=O)[O-]	-0.9	-53.4	2.2	-8.0	/	/	/	/	/	/	/
Cc1ccc(-c2ccc(CCC(=O)O)n2NC(N)=S)cc1	2.2	-25.2	-1.7	-4.0	0.533	/	/	/	/	/	/
O=C(Cc1ccc(Cl)cc1)NNC(=S)NC(=O)c1cccs1	/	/	/	/	29.2*	0.00837	0.0454*	0.0369*	0.0336*	0.0372*	0.0272*
COc1ccccc1NC(=O)c1ccc2nc(-c3ccccc3)c(-c3ccccc3)nc2c1	-9.9	-9.1	1.3	-12.4	0.0871	/	/	/	/	/	/
CC(=O)c1ccc(NC(=S)NC(=O)c2c(Cl)c(C)nn2C)cc1	14.1	-14.5	2.9	-4.2	15.5*	0.0153*	0.0664*	0.0369	0.0307*	0.0371*	0.0148*

High-throughput results as filed in PubChem BioAssay.
